Activity calls are given as the source filed them. The rule behind the calls is not given here.
Key:
[1] = target: Cruzipain (Trypanosoma cruzi) (UniProt P25779); assay: Inhibition of Trypanosoma cruzi recombinant cruzaine using Z-FR-AMC as substrate at 100 uM preincubated for 10 mins measured for 5 mins by spectrophotometric analysis in presence of triton relative to DMSO-treated control
How it was run: (§1)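 Fluorescence at ex 340/em 440 nm followed 5 min. Compounds screened at 100 µM. The main screen used 0.01% Triton without pre-incubation. Checks used 0.1% or no Triton and a 10-min pre-incubation. Triplicates, activity versus DMSO control.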

[2] = target: Cruzipain (Trypanosoma cruzi) (UniProt P25779); assay: Inhibition of Trypanosoma cruzi recombinant cruzaine using Z-FR-AMC as substrate at 100 uM preincubated for 10 mins measured for 5 mins by spectrophotometric analysis relative to DMSO-treated control; how it was run: as §1
[3] = target: T1, Glutathione reductase, mitochondrial (Homo sapiens, UniProt P00390); assay: Inhibition of human recombinant glutathione reductase using glutathione as substrate preincubated for 30 mins by colorimetric assay
T1 sequence (P00390 whole entry): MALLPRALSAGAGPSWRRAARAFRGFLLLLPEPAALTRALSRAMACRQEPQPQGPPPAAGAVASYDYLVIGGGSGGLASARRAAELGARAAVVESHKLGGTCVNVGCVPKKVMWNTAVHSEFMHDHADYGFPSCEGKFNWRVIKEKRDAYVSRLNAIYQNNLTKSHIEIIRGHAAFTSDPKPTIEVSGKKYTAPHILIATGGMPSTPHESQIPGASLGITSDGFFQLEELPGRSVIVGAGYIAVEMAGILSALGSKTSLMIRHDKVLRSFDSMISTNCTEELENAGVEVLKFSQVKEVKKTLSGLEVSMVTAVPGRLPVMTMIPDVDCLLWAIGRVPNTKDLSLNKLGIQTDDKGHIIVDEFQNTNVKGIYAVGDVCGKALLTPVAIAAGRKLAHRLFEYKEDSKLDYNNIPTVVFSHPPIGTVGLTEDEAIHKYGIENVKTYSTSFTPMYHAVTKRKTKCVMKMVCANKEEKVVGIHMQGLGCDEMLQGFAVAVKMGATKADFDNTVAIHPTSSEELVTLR
How it was run: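 Recombinant human glutathione reductase (10 mU) in 100 mM potassium phosphate pH 7.0, 1 mM EDTA, 400 µM NADPH. Pre-incubated with compound 30 min at 27 °C. Started with oxidized glutathione (10 µL of 1 mM stock). […] Carmustine positive control.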

Trypanothione reductase = Trypanothione reductase (Trypanosoma cruzi, UniProt P28593); assay: Inhibition of Trypanosoma cruzi trypanothione reductase expressed in Escherichia coli BL21(DE3) assessed as reduction of oxidized trypanothione preincubated for 30 mins measured for 30 mins by spectrophotometric analysis
[4] = Selectivity index, ratio of CC50 for mouse peritoneal macrophages to IC50 for Leishmania amazonensis IFLA/BR/1967/PH-8 promastigotes; type: functional
How it was run: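 Ratio of peritoneal macrophage CC50 (MTT, 24 h) to promastigote IC50 (MTT, 48 h).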

[5] = Cytotoxicity against mouse peritoneal macrophages after 24 hrs by MTT assay; type: cell-based, Peritoneal macrophage cell
How it was run: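 Murine peritoneal macrophages (5×10^5) cultured 24 h with a range of compound concentrations. Viability read by MTT, given as % lysis relative to cultures treated with amphotericin B (1 µg/mL).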

Trypanosoma cruzi = assay: Trypanocidal activity against Trypanosoma cruzi Tulahuen amastigotes infected in mouse L929 cells assessed as parasite growth inhibition after 7 days by beta-galactosidase assay; type: functional, organism-based; details: L929, 168 h
How it was run: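 L-929 fibroblasts (4.0×10^3/well) infected with β-galactosidase-expressing Tulahuen trypomastigotes (4.0×10^4/well) for 2 h, then washed. Compounds added at 48 h, in tetraplicate, RPMI without phenol red plus 10% FBS. After 7 days, chlorophenol red β-D-galactopyranoside (100 µM) and 0.1% Nonidet P-40 added overnight at 37 °C. Read at 570 nm as % growth inhibition. Benznidazole control.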

Leishmania amazonensis = assay: Antileishmanial activity against Leishmania amazonensis IFLA/BR/1967/PH-8 promastigotes assessed as parasite growth inhibition after 48 hrs by MTT assay; details: IFLA/BR/1967/PH-8, 48 h
[6] = Selectivity index, ratio of CC50 for mouse L929 cells to IC50 for Trypanosoma cruzi Tulahuen amastigotes; type: functional
How it was run: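 Ratio of L-929 CC50 (alamarBlue, 96 h) to amastigote IC50 from the β-galactosidase infection assay.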

[7] = Cytotoxicity against mouse L929 cells after 96 hrs by Alamar blue assay; type: cell-based
How it was run: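 L-929 fibroblasts seeded at 4.0×10^3 per well, same culture timing as the infection assay, exposed to rising concentrations for 96 h in tetraplicate. alamarBlue added, absorbance at 570 and 600 nm after 4–6 h. Viability as % reduction versus untreated cells. CC50 by linear interpolation.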

Sequence of Trypanothione reductase (P28593 whole entry): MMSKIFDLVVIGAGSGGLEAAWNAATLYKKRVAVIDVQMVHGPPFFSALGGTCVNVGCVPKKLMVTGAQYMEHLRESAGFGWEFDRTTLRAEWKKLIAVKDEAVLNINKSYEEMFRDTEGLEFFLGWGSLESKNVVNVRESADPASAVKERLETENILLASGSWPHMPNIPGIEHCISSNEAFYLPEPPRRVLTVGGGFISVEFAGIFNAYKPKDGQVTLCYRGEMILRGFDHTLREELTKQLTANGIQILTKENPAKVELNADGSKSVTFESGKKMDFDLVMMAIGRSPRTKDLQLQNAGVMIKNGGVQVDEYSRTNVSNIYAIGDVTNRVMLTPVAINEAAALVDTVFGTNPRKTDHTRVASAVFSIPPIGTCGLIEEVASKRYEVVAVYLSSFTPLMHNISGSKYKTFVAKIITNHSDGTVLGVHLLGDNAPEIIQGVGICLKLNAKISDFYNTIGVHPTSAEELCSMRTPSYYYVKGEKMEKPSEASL
Sequence of Cruzipain (Trypanosoma cruzi) (P25779 123-467 limits assumed): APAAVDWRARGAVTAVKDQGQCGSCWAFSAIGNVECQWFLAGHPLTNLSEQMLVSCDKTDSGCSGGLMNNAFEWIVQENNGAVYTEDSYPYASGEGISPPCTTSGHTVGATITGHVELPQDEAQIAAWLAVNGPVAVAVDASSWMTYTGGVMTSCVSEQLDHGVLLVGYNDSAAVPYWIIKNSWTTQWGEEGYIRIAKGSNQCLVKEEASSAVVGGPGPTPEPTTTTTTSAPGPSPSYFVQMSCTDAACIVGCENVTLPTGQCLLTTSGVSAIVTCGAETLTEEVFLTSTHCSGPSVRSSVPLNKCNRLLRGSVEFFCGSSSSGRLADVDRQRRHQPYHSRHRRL

| Compound | inhibition [1] | inhibition [2] [%] | IC50 [3] [µM] | IC50 (Trypanothione reductase) [µM] | Ratio CC50/IC50 [4] | CC50 at 24 h [5] [µM] | IC50 (Trypanosoma cruzi) [µM] | IC50 (Leishmania amazonensis) [µM] | Ratio CC50/IC50 [6] | CC50 at 96 h [7] [µM] |
| --- | --- | --- | --- | --- | --- | --- | --- | --- | --- | --- |
| O=C1/C(=C/c2cccc3cnccc23)CC/C1=C\c1cccc2cnccc12 |  |  | > 100 | > 100 | 23.8 | 21.4 | 31.3 | 0.9 | 16 | 500 |
| O=NN(CCCl)C(=O)NCCCl [CARMUSTINE] |  |  | 8.1 |  |  |  |  |  |  |  |
| O=C1/C(=C/c2ccc[nH]2)CCC/C1=C\c1ccc[nH]1 |  |  | > 100 | > 100 | 15.7 | 83.2 | 249 | 5.3 | 1.5 | 375 |
| O=C1/C(=C/c2ccnc3ccccc23)CC/C1=C\c1ccnc2ccccc12 |  |  | > 100 | > 100 | 0.8 | 3.7 | 7 | 4.9 | 3.6 | 25.3 |
| [N-]=[N+]=NCc1ccc(/C=C2\CC/C(=C\c3ccc(CN=[N+]=[N-])cc3)C2=O)cc1 |  |  | 228 | > 100 |  |  | > 250 |  |  |  |
| O=C1/C(=C/c2ccc(Cn3cc(-c4ccccc4)nn3)cc2)CC/C1=C\c1ccc(Cn2cc(-c3ccccc3)nn2)cc1 |  |  | > 100 | > 100 |  |  | > 250 |  |  |  |
| O=C1/C(=C/c2ccccc2)CC/C1=C\c1ccccc1 |  |  | > 100 | > 100 | 1.6 | 76.2 | 73 | 46.6 | 5.1 | 375 |
| C[C@@H]1[C@H](O)[C@@H](C)/C=C/C=C/C=C/C=C/C=C/C=C/C=C/[C@H](O[C@@H]2O[C@H](C)[C@@H](O)[C@H](N)[C@@H]2O)C[C@@H]2O[C@](O)(C[C@@H](O)C[C@@H](O)[C@H](O)CC[C@@H](O)C[C@@H](O)CC(=O)O[C@H]1C)C[C@H](O)[C@H]2C(=O)O [AMPHOTERICIN B] |  |  |  |  | 8.8 | 0.7 |  | 0.08 |  |  |
| O=C1/C(=C/c2ccc[nH]2)CC/C1=C\c1ccc[nH]1 |  |  | > 100 | > 100 | 3.8 | 55.8 | > 250 | 14.7 |  |  |
| O=C(Cn1ccnc1[N+](=O)[O-])NCc1ccccc1 [BENZNIDAZOLE] |  |  |  |  |  |  |  |  | >262 | > 1000 |

Further lines, with some results ahead:

| inhibition [1] | inhibition [2] [%] | IC50 [3] [µM] | IC50 (Trypanothione reductase) [µM] | Compound | Ratio CC50/IC50 [4] | CC50 at 24 h [5] [µM] | IC50 (Trypanosoma cruzi) [µM] | IC50 (Leishmania amazonensis) [µM] | Ratio CC50/IC50 [6] | CC50 at 96 h [7] [µM] |
| --- | --- | --- | --- | --- | --- | --- | --- | --- | --- | --- |
| inactive | 66 | > 100 | 14.7 | O=C1/C(=C/c2ccncc2)CCC/C1=C\c1ccncc1 | 19.9 | 23.9 | > 250 | 1.2 |  |  |
| inactive | 32 | > 100 | > 100 | Cc1ccc(/C=C2\CCC/C(=C\c3ccc(C)cc3)C2=O)cc1 | 0.2 | 19.7 | 230 | 110 | 1.1 | 250 |
| inactive | 16 | > 100 | > 100 | O=C1/C(=C/c2ccc(Cn3cc(CCO)nn3)cc2)CC/C1=C\c1ccc(Cn2cc(CCO)nn2)cc1 | 1.2 | 60.4 | > 250 | 50.9 |  |  |
| inactive | 42 | > 100 | > 100 | O=C1/C(=C/c2ccnc3ccccc23)CCC/C1=C\c1ccnc2ccccc12 | 1 | 0.6 | > 250 | 0.6 |  |  |
| inactive | 19 | > 100 | > 100 | O=C1/C(=C/c2cccc3cnccc23)CCC/C1=C\c1cccc2cnccc12 | 9.3 | 78.1 | 68.7 | 8.4 | 2.7 | 188 |
| inactive | 23 | > 100 | > 100 | O=C1/C(=C/c2ccncc2)CC/C1=C\c1ccncc1 |  |  | > 250 |  |  |  |
|  |  | > 100 | > 100 | CN(C)c1ccc(/C=C2\CC/C(=C\c3ccc(N(C)C)cc3)C2=O)cc1 | 0.4 | 17.6 | > 250 | 44.1 |  |  |
| inactive | 31 | > 100 | 45.8 | O=C1/C(=C/c2ccccc2)CCC/C1=C\c1ccccc1 [2,6-DIBENZYLIDENECYCLOHEXANONE] | 6 | 50.6 | > 250 | 8.4 |  |  |
| inactive | 35 | > 100 | > 100 | O=C1/C(=C/c2ccc([N+](=O)[O-])cc2)CC/C1=C\c1ccc([N+](=O)[O-])cc1 |  |  | > 250 |  |  |  |
|  |  | > 100 | > 100 | CN(C)c1ccc(/C=C2\CCC/C(=C\c3ccc(N(C)C)cc3)C2=O)cc1 | 1.1 | 20.8 | > 250 | 18.6 |  |  |
|  |  | > 100 | > 100 | Cc1ccc(/C=C2\CC/C(=C\c3ccc(C)cc3)C2=O)cc1 | 0.7 | 39.4 | > 250 | 52.6 |  |  |
